# Hits are enriched below; roughly 11% of the tested compounds scored in any of these assays.
# WT yeast gro inh = growth inhibition of WT strain, primary screen, mitochondrial fusion inhibitor project, WT and mutant strains, chemical genetic | mitochondrial fusion phenotypic screen | inhibition, % at 10 µM | 190,000 tested, 2.1% active | AID 1362, 2008; in the data active = inhibition above about 58%; tested in S. cerevisiae
# G6PDH CS = L. mesenteroides G6PDH inhibitors, counter-screen for G6PDH-coupled screening assays, biochemical, Leuconostoc mesenteroides enzyme | 200,000 tested, 0.12% active | inhibition, % at 5 µM | glucose-6-phosphate dehydrogenase [Leuconostoc mesenteroides] | Purified L. mesenteroides G6PDH, diaphorase/resazurin coupled fluorescence, 45 min
# Diaph act CS = compounds boosting diaphorase resazurin reduction – biochemical, uHTS, resorufin fluorescence, counter-screen for diaphorase-coupled primary assays, primary screen; Diaphorase/resazurin coupled assay, 16 min; hits give high values; 1 = vehicle wells, 0 = NADH-free wells; AID 1229, 2008; activation factor at 20 µM; 190,000 tested, 0.005% active;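 active = diaphorase activity raised at least twofold by the compound at 20 µM; inactive = activation factor below 2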
#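 Material: purified diaphorase enzyme from Clostridium kluyveri / Medium: HEPES pH 7.4 buffer with MgCl2 and Tween 20 / Schedule: enzyme reaction of 16 min at room temperature / Measured by: resorufin fluorescence, excitation 544 nm, emission 590 nm / Evaluation: rise in resorufin formation, marking diaphorase activation or chemical reduction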
# L major viab = Leishmania major promastigote growth inhibition, primary screen; Leishmania major promastigotes, resazurin fluorescence viability; inhibition, % at 10 µM; 200,000 tested, 9% active; AID 1063, 2008;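 also: promastigotes grown with compound for 44 hours at 28 °C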
# Diaph inh CS = diaphorase inhibitors and chemical oxidizers, primary screen, counter-screen for diaphorase-coupled primary assays, biochemical, uHTS, resorufin fluorescence; AID 1217, 2008; diaphorase resazurin-to-resorufin fluorescence, NADH, 16 min; bacterial (C. kluyveri) enzyme, not human; inhibition, % at 20 µM; 190,000 tested, 0.69% active;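 active = primary screen inhibition at 20 µM above a set limit, cut at about 50% in these data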;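 also: plate controls were DMSO with full reaction for no effect and wells lacking NADH for full effect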
#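 controls = No-NADH positive control and DMSO neutral control | system = Clostridium kluyveri diaphorase enzyme | timing = reaction incubation of 16 min at room temperature | signal = resorufin fluorescence 544/590 nm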
# Active calls of the source: *; . = not tested or not shown. Rule as the data show it, unless noted: active = inhibition above about 50%; inactive = the rest.
SMILES,WT yeast gro inh,G6PDH CS,Diaph act CS,L major viab,Diaph inh CS
O=C(Nc1cccc(S(=O)(=O)NCc2ccco2)c1)c1cc(-c2ccc(F)cc2)nc2ccccc12,-6,17,0.7,98*,28
O=P(c1ccccc1)(c1ccccc1)N(c1ccccc1)c1ccccc1,2,9,0.9,65*,9
CCc1ccc(NC(=O)CSc2nnc(Cc3cccn3C)n2-c2ccc(F)cc2)cc1,15,-19,0.9,16,10
CCCC(C(=O)NCC1CCCO1)N(Cc1ccco1)C(=O)CNS(=O)(=O)c1ccccc1 (centres undefined),11,0,0.9,24,5
COc1ccc(C(O)C(CC(=O)NCCCOC(C)C)C(=O)NCCCOC(C)C)cc1OC (centres undefined),-15,-4,1.1,-2,-6
COc1ccc(C2C3=C(CC(C)(C)CC3=O)N(C)C3=C2C(=O)CC(C)(C)C3)cc1,-11,0,1.1,0,-9
COc1ccc(/C=C2\SC(=N)N(c3ccc(F)cc3)C2=O)cc1OC,25,7,0.9,38,12
N#C/C(=C\c1ccc(-c2ccc(C(=O)O)cc2)o1)c1nc2ccccc2[nH]1,-12,11,0.4,-7,65*
COc1ccc(-n2nc([N+](=O)[O-])c(=NCc3ccc4c(c3)OCO4)n2O)cc1,20,4,0.9,97*,11
Cc1ccc(C(=O)NC(=C(Cl)Cl)S(=O)(=O)c2ccc(C)cc2)cc1,-3,-4,0.9,62*,10
CNS(=O)(=O)c1cnccc1N1CCN(C)CC1,-3,3,0.9,1,14
Cc1c(Cl)c([N+](=O)[O-])nn1Cc1ccc(C(=O)N/N=C\c2cccc(Br)c2)o1,42,6,1,55*,3
Cc1ccc(C)c(CN2C(=O)C3(OCCCO3)c3ccccc32)c1,25,0,0.8,58*,18
O=C(Nc1ccccc1C(=O)N1CCN(c2ccccc2)CC1)c1ccco1,-3,0,0.9,2,9
O=C(CSc1ncnc2c1sc1ccccc12)Nc1ccc(Br)cc1,-1,-22,1,60*,0
Nc1nnc(SCc2ccc([N+](=O)[O-])cc2)s1,-14,-1,0.9,1,11
CCNc1ccc(C(=O)OCC(=O)N(Cc2ccccc2)C(C)(C)C)cc1[N+](=O)[O-],-63,-57,0.8,1,17
COc1cccc(C(=O)/C=C/Nc2ccc(NC(C)=O)cc2)c1,-2,-17,0.8,-12,21
Cn1ncc(Cl)c1C(=O)N1CCN(c2ncccn2)CC1,-2,2,1,1,4
O=C(CCCOc1ccc(Cl)cc1Cl)Nc1ccncc1,16,4,0.9,99*,9
Cc1[nH]c2ccccc2c1CCN(Cc1cccnc1)C(=S)Nc1ccc(F)cc1,-28,2,1,100*,-4
O=C(CN1CCC(NC(=O)c2ccccc2F)CC1)Nc1ccc2c(c1)OCCO2,-10,9,0.9,-4,13
Cc1ccc(-c2cc(C(=O)N3CCCc4ccccc43)no2)cc1,64*,15,0.8,-2,18
Oc1ccc(COCc2ccccc2)c2cccnc12,-1,17,0.6,101*,40
CN(C)c1cc[n+](CC(=O)Nc2ccc(Oc3ccccc3)cc2)cc1,76*,-1,1.1,-5,-8
Cc1nc(-c2ccccc2)cc(=O)[nH]1,-4,4,1,2,-1
CN(C)CCCCCCCCCCC(=O)/C=N/O,.,.,.,99*,.
Cc1ccc(CNc2nc(N)c([N+](=O)[O-])c(NCc3ccccc3)n2)cc1,15,3,0.9,70*,5
Cc1ccc[n+](CC(=O)c2ccc(-c3ccccc3)cc2)c1,6,-2,0.8,100*,16

# Screens (PubChem)
